Measurements collected from several papers.
Compare with care: the assays were run in different laboratories.
Target: Serine/threonine-protein kinase ULK3 (ULK3, Homo sapiens, UniProt Q6PHR2)
Residues used in one study (Q6PHR2 1-472): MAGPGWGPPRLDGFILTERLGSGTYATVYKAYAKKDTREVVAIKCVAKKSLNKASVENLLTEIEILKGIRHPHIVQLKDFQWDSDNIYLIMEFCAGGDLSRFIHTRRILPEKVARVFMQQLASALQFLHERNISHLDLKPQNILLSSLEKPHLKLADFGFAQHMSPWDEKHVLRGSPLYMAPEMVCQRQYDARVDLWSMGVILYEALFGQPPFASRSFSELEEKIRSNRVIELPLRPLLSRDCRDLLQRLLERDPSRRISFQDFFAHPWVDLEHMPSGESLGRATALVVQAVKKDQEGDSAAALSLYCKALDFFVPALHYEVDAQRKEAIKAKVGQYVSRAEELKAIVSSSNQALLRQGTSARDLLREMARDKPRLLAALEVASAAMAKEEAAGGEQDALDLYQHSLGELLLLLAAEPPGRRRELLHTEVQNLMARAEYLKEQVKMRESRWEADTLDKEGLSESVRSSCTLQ

Structure (SMILES)	observed	action	method	tested at	quantity	value
C[C@@]1(Cc2ccc(C#N)cc2)C(=O)N(c2cc(Cl)cc(Cl)c2)c2ncc(C(=O)NC3(c4nc(C5CCC5)no4)CC3)n21	cell-free assay	–	competition with immobilised ligand	1 µM	remaining binding	100%
COc1cc(Cl)c(C(=O)N[C@@H](CN[C@H]2CC[C@@H](N)CC2)Cc2ccc(C#N)cc2)cc1-c1ccc(CN[C@H](C)c2ccc(C)cc2)o1	enzyme activity	inhibitor	–	1 µM	remaining activity	98%
Clc1ccc(Nc2nnc(Cc3ccncc3)c3ccccc23)cc1	cell-free assay	–	–	0.5 µM	remaining signal	101%
Nc1cnc(N2CCc3cc(S(=O)(=O)Nc4c(F)cc(Cl)cc4F)cc(N4CCCC4=O)c32)nc1	cell-free assay	–	competition with immobilised ligand	1 µM	remaining binding	100%
O=C1Nc2ccc(Cl)cc2C1=Cc1cc(Cl)c(O)c(Cl)c1	cell-free assay	–	–	0.5 µM	remaining signal	92.2%
Cc1ccc(C(=O)NCc2ccsc2)cc1C#Cc1cn(C(C)C)c2ncnc(N)c12	enzyme activity	inhibitor	–	1 µM	activity vs control	84%
Cc1cc(NC(=O)c2cccc3cc(-c4cccc5[nH]nc(N)c45)ccc23)ccc1F	enzyme activity	inhibitor	–	0.1 µM	activity vs control	98%
Cc1sc(C(=O)NC2COC2)cc1-n1cc(NC(=O)Nc2c(F)cccc2Cl)cn1	enzyme activity	inhibitor	–	10 µM	remaining activity	105%
COc1cccc2c(NCc3ccccc3)nc(-n3c(N)nc4ccccc43)nc12	target engagement in cells	inhibitor	chemoproteomics	20 mM	inhibition	-11.6%
CCN(CC)CCNC(=O)c1c(C)[nH]c(/C=C2\C(=O)Nc3ccc(F)cc32)c1C	cell-free assay	–	–	0.5 µM	remaining signal	57.4%
CCc1ccccc1C(=O)Nc1n[nH]c2c(C)c(F)c(C3C(C#N)=C(C)N(C)C(C)=C3C#N)cc12	cell-free assay	–	competition with immobilised ligand	1 µM	remaining binding	82%
CCCS(=O)(=O)Nc1ccc(F)c(C(=O)c2c[nH]c3ncc(-c4ccc(Cl)cc4)cc23)c1F	enzyme activity	inhibitor	–	1 µM	inhibition	< 10%
COc1cc2ncnc(Nc3ccc(F)c(Cl)c3)c2cc1OCCCN1CCOCC1	cell-free assay	–	–	0.5 µM	remaining signal	108%
COc1cc(-c2cn(C3CCc4ccccc4N(CC(F)(F)F)C3=O)nn2)ccc1-n1ccc(C)n1 (centres unmarked)	cell-free assay	–	competition with immobilised ligand	1 µM	remaining binding	61%
